# Compounds with a hit are over-represented: about 1.2% of the library has one in this group of screens.
# G6PDH CS – L. mesenteroides G6PDH inhibitors, counter-screen for G6PDH-coupled screening assays, biochemical, Leuconostoc mesenteroides enzyme; glucose-6-phosphate dehydrogenase [Leuconostoc mesenteroides]; Purified L. mesenteroides G6PDH, diaphorase/resazurin coupled fluorescence, 45 min; inhibition, % at 5 µM; 200,000 tested, 0.12% active; in the data active means inhibition above about 50%
# HKDC1 inhibitor – HKDC1 hexokinase inhibitors, primary screen, biochemical, fluorescence, uHTS; Q2TB90; recombinant HKDC1, G6PDH/diaphorase resazurin coupled fluorescence; 340,000 tested, 0.16% active; inhibition, % at 20 µM;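 active means inhibition above about 35% when tested at 20 µM, limit read from the data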;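 further: plate controls were DMSO wells with enzyme for no effect and DMSO wells lacking enzyme for full effect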
# Target sequence (Q2TB90 whole entry, looked up): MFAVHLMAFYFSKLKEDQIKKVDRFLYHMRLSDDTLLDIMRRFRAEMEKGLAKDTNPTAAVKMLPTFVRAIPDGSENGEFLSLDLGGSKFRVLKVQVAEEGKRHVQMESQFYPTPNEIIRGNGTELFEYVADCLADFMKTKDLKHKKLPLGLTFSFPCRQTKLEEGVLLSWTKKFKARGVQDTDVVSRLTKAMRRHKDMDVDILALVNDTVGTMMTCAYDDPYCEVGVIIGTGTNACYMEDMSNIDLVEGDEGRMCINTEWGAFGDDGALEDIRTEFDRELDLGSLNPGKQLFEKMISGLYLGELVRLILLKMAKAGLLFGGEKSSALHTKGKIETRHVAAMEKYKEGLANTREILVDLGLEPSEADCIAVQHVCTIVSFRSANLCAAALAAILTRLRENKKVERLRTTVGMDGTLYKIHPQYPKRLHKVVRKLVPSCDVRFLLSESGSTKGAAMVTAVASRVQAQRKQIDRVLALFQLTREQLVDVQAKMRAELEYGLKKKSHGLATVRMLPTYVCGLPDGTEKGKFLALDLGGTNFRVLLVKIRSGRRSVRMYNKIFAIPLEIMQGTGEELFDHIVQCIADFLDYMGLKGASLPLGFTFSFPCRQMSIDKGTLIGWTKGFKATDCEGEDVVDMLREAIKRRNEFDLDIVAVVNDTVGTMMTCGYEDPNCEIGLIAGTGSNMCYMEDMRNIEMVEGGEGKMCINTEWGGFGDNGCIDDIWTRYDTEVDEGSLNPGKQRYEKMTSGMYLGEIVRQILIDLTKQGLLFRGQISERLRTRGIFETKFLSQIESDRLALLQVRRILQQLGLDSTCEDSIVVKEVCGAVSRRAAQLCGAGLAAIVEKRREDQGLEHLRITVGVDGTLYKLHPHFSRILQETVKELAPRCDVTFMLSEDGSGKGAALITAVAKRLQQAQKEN
#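 System: Recombinant HKDC1 hexokinase | Amount: HKDC1 at 5 µg/mL | Reagent: Glucose with 1 mM ATP | Doses: Single 20 µM dose | Incubation: Reaction time 90 min, room temperature, protected from light | Signal: Coupled resazurin fluorescence, excitation 525 nm, emission 613 nm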
# Diaph act CS – compounds boosting diaphorase resazurin reduction – biochemical, uHTS, resorufin fluorescence, counter-screen for diaphorase-coupled primary assays, primary screen | 190,000 tested, 0.005% active | activation factor at 20 µM | Diaphorase/resazurin coupled assay, 16 min; hits give high values; 1 = vehicle wells, 0 = NADH-free wells;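 active means diaphorase activity raised at least twofold by the compound at 20 µM; inactive means activation factor below 2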
#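 Measured by – red resorufin fluorescence at 544/590 nm excitation/emission · Test system – Clostridium kluyveri diaphorase, purified enzyme · Incubation – reaction time 16 min, room temperature · Buffer or medium – 50 mM HEPES pH 7.4 with 4.542 mM MgCl2, 0.005% Tween 20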
# PfG6PD inh – PfG6PD enzyme inhibitors, primary screen, biochemical, fluorescence intensity, uHTS; glucose-6-phosphate dehydrogenase-6-phosphogluconolactonase (Plasmodium falciparum 3D7); PfGluPho enzyme, NADPH resazurin-diaphorase fluorescence; inhibition, % at 20 µM; 350,000 tested, 0.78% active;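 active means inhibition reaching at least a set limit at 20 µM in the primary screen, cut at about 59% in these data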;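 further: 0% = DMSO wells with substrate and 100% = DMSO wells lacking glucose-6-phosphate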
# Diaph inh CS – diaphorase inhibitors and chemical oxidizers, primary screen, counter-screen for diaphorase-coupled primary assays, biochemical, uHTS, resorufin fluorescence; 190,000 tested, 0.69% active; inhibition, % at 20 µM; diaphorase resazurin-to-resorufin fluorescence, NADH, 16 min; bacterial (C. kluyveri) enzyme, not human;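 active means primary screen inhibition at 20 µM above a set limit, cut at about 50% in these data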;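 further: plate controls were DMSO with full reaction for no effect and wells lacking NADH for full effect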
#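 Detection: fluorescence of resorufin formed from resazurin, Ex 544/Em 590 nm; test system: Clostridium kluyveri diaphorase enzyme; amount: 0.14 U/mL diaphorase, enzyme working solution; times: 16-min room-temperature incubation before reading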
# PfGluPho conf – PfG6PD inhibitors, hit retest, confirmation, biochemical, fluorescence intensity, single concentration; 2,400 tested, 34% active; AID 504753, 2011; inhibition, % at 20 µM; recombinant PfGluPho, NADPH-diaphorase-resazurin fluorescence; shares compounds with PfG6PD inh;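 active means inhibition of at least 50% at 20 µM in any single replicate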;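 further: 0% = DMSO with substrate and 100% = DMSO lacking glucose-6-phosphate substrate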
# Diaphorase 10uM – diaphorase inhibitors and chemical oxidizers, confirmation, counter-screen for P. falciparum G6PD inhibitor project, biochemical, fluorescence intensity, 10 µM NADPH | shares compounds with PfG6PD inh | diaphorase-coupled resazurin reduction, NADPH 10 uM | inhibition, % at 20 µM | 820 tested, 39% active | AID 504862, 2011;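 active means average inhibition reaching 50% or more with the compound at 20 µM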;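 further: resorufin red fluorescence formed as diaphorase reduces resazurin using NADPH; 0% = DMSO with enzyme and 100% = DMSO without enzyme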
# Diaph ctr 30uM – diaphorase inhibitors and chemical oxidizers, confirmation, counter-screen for P. falciparum G6PD inhibitor project, biochemical, fluorescence intensity, 30 µM NADPH; shares compounds with PfG6PD inh; Diaphorase/resazurin coupled assay, resorufin fluorescence; inhibition, % at 20 µM; 820 tested, 29% active; AID 504863, 2011;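 active means inhibition averaging 50% or more, tested at 20 µM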;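 further: 0% = DMSO with enzyme and 100% = DMSO wells lacking diaphorase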
# An asterisk follows results filed as active; x = no result given.
SMILES,G6PDH CS,HKDC1 inhibitor,Diaph act CS,PfG6PD inh,Diaph inh CS,PfGluPho conf,Diaphorase 10uM,Diaph ctr 30uM
CCCCN1C(=O)C(CC(=O)NCCN2CCOCC2)CC(C(=O)N(CC)CC)=C1C (configuration not stated),x,x,x,1.6,x,x,x,x
CC1(OC(=O)C2CCCC2)C(=O)C=C2C=C(c3ccsc3)N(C(CO)CO)C=C2C1=O (configuration not stated),x,19.8,x,66.3*,x,7.1,x,x
Cc1ccc(S(=O)(=O)N2C[C@]3(O)C[C@@H]4C(=O)N(c5ccccc5)C(=O)[C@@H]4C[C@]3(OC(=O)NCC3CCCCC3)C2)cc1,x,x,x,-12.3,x,x,x,x
O=C(CSc1nnc(SCc2ccc(Cl)cc2)s1)N/N=C/c1c[nH]c2ccccc12,6.2,13.2,0.8,59.6*,24.7,32.9,x,x
O=C1CN(c2ccccc2F)C(=O)CN1c1ccccc1F,0.7,-6.5,0.9,-10.1,10.0,x,x,x
COC(=O)CCC(=O)OC1(C)C(=O)C2=CN(CCc3c[nH]c4ccccc34)C(c3ccc(OC)cc3)=CC2=C(Br)C1=O (configuration not stated),x,27.7,x,53.0,x,x,x,x
Nc1[nH]c(=O)[nH]c(=O)c1N=Cc1ccccc1,x,-25.5,x,131.1*,x,97.6*,15.6,2.7
c1ccc(OCc2nnc3sc(-c4cccs4)nn23)cc1,5.2,-8.5,0.9,85.8*,6.8,33.9,x,x
O=C(CCCN1C(=O)/C(=C/c2ccco2)SC1=S)Nc1ccccc1C(=O)O,x,8.3,x,-8.8,x,x,x,x
COc1ccc(CNC(=O)[C@H](C)NC(=O)N2CCn3c2nc2ccccc23)cc1,x,-2.2,x,1.8,x,x,x,x
CNS(=O)(=O)c1cn(CC(=O)NCc2ccc(OC)cc2)cc1S(=O)(=O)NC,x,-3.1,x,0.1,x,x,x,x
Cc1cccc(OCC(=O)NCC(=O)N/N=C/c2ccccc2)c1,x,-2.2,x,68.6*,x,49.8*,41.0,41.2
CC(C)OP(=O)(c1ccc(N(C)C)cc1)C(O)c1ccc(N(C)C)cc1 (configuration not stated),x,-0.6,x,67.8*,x,8.3,x,x
Cc1nn(CCC(N)=S)c2nc(-c3cccs3)cc(C(F)(F)F)c12,-18.4,-0.4,0.8,62.5*,21.6,7.3,x,x
CC(=O)OCCNc1cc(N2CCN(C)CC2)c2noc3c2c1C(=O)c1ccccc1-3,22.1,31.1,0.8,84.7*,20.6,-26.3,x,x
Cc1ccc(NS(=O)(=O)c2ccc(Br)cc2)nc1,26.3,-5.0,0.9,-5.2,7.1,x,x,x
CCCCCCn1c(=O)n2n(c1=O)C[C@]1(OC(=O)NCc3ccco3)CN(S(=O)(=O)c3ccc(C)cc3)C[C@]1(O)C2,x,x,x,28.1,x,x,x,x
CC(C)(C)c1csc(NC(=O)Cn2cnc3ccccc3c2=O)n1,-9.1,-6.0,0.8,68.3*,15.3,-4.3,x,x
Clc1ccccc1-c1nnc2sc(CCc3ccccc3)nn12,-6.3,-0.5,1,60.0*,0.6,21.5,x,x
CCc1nc(Nc2cccc(O)c2)c2oc3ccccc3c2n1,x,4.9,x,73.2*,x,12.4,x,x
CC(C)C[C@@H](CNCC(=O)[C@H](CC(C)C)NC(=O)c1[nH]cnc1C(=O)N[C@H](CN)CC(C)C)NC(=O)c1nc[nH]c1C(=O)N[C@@H](CC(=O)O)C(=O)O,x,-5.5,x,-5.5,x,x,x,x
O=C(CSc1nnc(-c2cccs2)o1)c1cccs1,-1.1,-6.5,1,-0.2,-4.0,x,x,x
COc1cc(Cc2ccc(N)c(OC)c2)ccc1N,-1.6,1.2,0.9,14.2,10.5,x,x,x
Cn1ncc([N+](=O)[O-])c1C(=O)Nc1ccccc1C#N,x,x,x,8.2,x,x,x,x

# Assay outcomes as filed in PubChem.
